The record followed here is ChEMBL document CHEMBL1125363, “Novel piperidine sigma receptor ligands as potential antipsychotic drugs” (J Med Chem, 1992).

One test deals with D(2) dopamine receptor (Mus musculus, UniProt P61168). Kind of test: In vitro binding affinity towards dopamine receptor D2.
The species entered for test [1] is Mus musculus. Kind of test: Oral potency tested by using anti-mescaline test. The class given is functional. The essentials:
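Mice; mescaline was given to evoke hallucinogen-type behaviour, and the test compound was dosed orally to antagonise it. Potency is the ED50 in mg/kg po. Some ED50s are the average of three measurements.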

The target of test [2] is Sigma non-opioid intracellular receptor 1 (Mus musculus, UniProt O55242). Kind of test: In vitro binding affinity for the mouse sigma opioid receptor.
The target in test [3] is Serotonin 2 (5-HT2) receptor (Mus musculus, UniProt Q02152+P34968+P35363). The test is described as follows: In vitro binding affinity for serotonin 5-hydroxytryptamine (5-HT) 2 receptors. In kind it is protein assay.
Test [4] is filed under the species Mus musculus. The test is described as follows: Potency was tested using Anti mescaline test(Intra peritoneal). In kind it is functional. An outline of the steps: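 Mouse mescaline-antagonism test with the test compound given intraperitoneally. Read-out is the ED50 in mg/kg ip.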

Sequence of D(2) dopamine receptor (P61168 whole entry): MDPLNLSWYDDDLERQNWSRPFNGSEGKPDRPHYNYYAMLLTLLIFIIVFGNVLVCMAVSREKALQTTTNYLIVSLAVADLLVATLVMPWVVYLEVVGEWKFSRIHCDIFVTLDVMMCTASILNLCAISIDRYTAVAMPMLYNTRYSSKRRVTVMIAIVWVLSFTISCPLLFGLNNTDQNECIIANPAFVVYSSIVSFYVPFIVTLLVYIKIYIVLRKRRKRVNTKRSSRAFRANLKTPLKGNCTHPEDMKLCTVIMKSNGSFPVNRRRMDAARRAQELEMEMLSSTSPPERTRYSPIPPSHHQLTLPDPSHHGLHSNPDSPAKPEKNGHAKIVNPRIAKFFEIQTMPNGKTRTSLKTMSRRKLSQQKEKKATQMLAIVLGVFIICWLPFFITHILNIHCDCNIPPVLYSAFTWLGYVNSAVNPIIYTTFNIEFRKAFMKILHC
Sequence of Sigma non-opioid intracellular receptor 1 (O55242 whole entry): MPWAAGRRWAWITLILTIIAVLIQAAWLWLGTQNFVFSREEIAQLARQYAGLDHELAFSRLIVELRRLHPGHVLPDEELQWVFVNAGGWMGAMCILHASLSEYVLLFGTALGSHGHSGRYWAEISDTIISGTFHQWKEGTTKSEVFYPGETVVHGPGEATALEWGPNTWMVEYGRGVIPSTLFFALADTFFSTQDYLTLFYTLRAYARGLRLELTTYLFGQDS

In turn, `O=C(CC1CCN(CCc2ccccc2)CC1)c1ccc(F)cc1` returned a half-maximal inhibitory concentration (IC50) on D(2) dopamine receptor of 42 nM. This compound registered an ED50 in the test filed under Mus musculus [1] of 4.1 mg/kg. The inhibition constant Ki in test [2] and in test [3] was 8 nM each time.
`Fc1ccc(COCC2CCN(Cc3ccncc3)CC2)cc1.O=C(O)/C=C/C(=O)O` gave an IC50 at D(2) dopamine receptor greater than 10000 nM. The compound further had a median effective dose (ED50) in the test listed under Mus musculus [4] of less than 10 mg/kg. Moreover, the affinity in test [2], expressed as Ki, was 2 nM.
On to `O.O=C(CC1CCN(CCc2c[nH]c3ccccc23)CC1)c1ccc(F)cc1`, for which the concentration for half-maximal inhibition (IC50) on D(2) dopamine receptor was determined as 7 nM. Further, the ED50 in the test listed under Mus musculus [1] is less than 10 mg/kg. Further, the Ki was determined as 26 nM in test [2] and 3.6 nM in test [3].
On to `O.O=C(CC1CCN(Cc2ccccc2)CC1)c1ccc(C(F)(F)F)cc1`, for which the IC50 on D(2) dopamine receptor was 4670 nM. Further, the ED50 in the test listed under Mus musculus [1] was greater than 10 mg/kg. In addition, the results for the inhibitory constant (Ki) in test [2] and in test [3] were 10 nM and greater than 1000 nM, respectively.
The corresponding values for `Fc1ccc(OCC2CCN(Cc3ccncc3)CC2)cc1.O` are 2750 nM, 1.1 mg/kg, 7 nM and 31 nM.
The corresponding values for `O.O=C(CC1CCN(Cc2ccccc2)CC1)c1ccc(CO)cc1` are greater than 10000 nM, greater than 30 mg/kg, 31 nM and 438 nM.
The matching figures for `COc1ccc(COCC2CCN(Cc3ccccc3)CC2)cc1.O=C(O)/C=C\C(=O)O`: 26000 nM, greater than 30 mg/kg, 3.5 nM and 287 nM.
At D(2) dopamine receptor, `Fc1ccc(COCC2CCN(Cc3ccccc3)CC2)cc1.O=C(O)/C=C\C(=O)O` came in with a 50% inhibitory concentration (IC50) of 3900 nM. In the test listed under Mus musculus [1], this compound had an ED50 of 14 mg/kg. The inhibition constant (Ki) amounted to 2 nM in test [2] and 272 nM in test [3].
The corresponding values for `CS(=O)(=O)c1ccc(OCC2CCN(CC3CC3)CC2)cc1` are greater than 10000 nM, greater than 30 mg/kg, 53 nM and 1135 nM.
In turn, `CC1(CN2CCC(COc3ccc(F)cc3)CC2)CC1(Cl)Cl.O=C(O)/C=C/C(=O)O` (stereo unspecified) returned an IC50 at D(2) dopamine receptor of 179 nM. In addition, in the test filed under Mus musculus [1], the median effective dose (ED50) is less than 10 mg/kg. The inhibition constant Ki was found to be 2 nM in test [2] and 15 nM in test [3].
The matching figures for `OC(Cc1ccc(F)cc1)C1CCN(CCCCc2ccccc2)CC1` (stereo unspecified): 900 nM, 18 mg/kg, 11 nM and 65 nM.
As to `O=C(O)/C=C\C(=O)O.c1ccc(CCCOC2CCN(Cc3ccccc3)CC2)cc1`, at D(2) dopamine receptor, the concentration for half-maximal inhibition (IC50) is 8100 nM. This compound also yielded an ED50 in the test listed under Mus musculus [4] of less than 10 mg/kg. The compound further registered a Ki in test [2] of 2 nM.
On to `CSc1ccc(C(=O)CC2CCN(Cc3ccccc3)CC2)cc1`, for which the concentration for half-maximal inhibition (IC50) on D(2) dopamine receptor is 715 nM. Moreover, the 50% effective dose (ED50) in the test filed under Mus musculus [1] is greater than 30 mg/kg. In addition, the inhibition constant (Ki) in test [2] was found to be 8 nM; in test [3], 208 nM.
For `O=C(CC1CCN(CCc2ccc(C(F)(F)F)cc2)CC1)c1ccc(F)cc1`, on D(2) dopamine receptor, the IC50 is 10 nM. In the test listed under Mus musculus [1], this compound displayed an ED50 of less than 10 mg/kg. Further, the Ki in test [2] stood at 9 nM; in test [3] it was 3.3 nM.
The corresponding values for `Fc1ccc(CN2CCC(COc3ccc(F)cc3)CC2)cc1` are 1070 nM, 5.9 mg/kg, 8 nM and 38 nM.
The corresponding values for `O.OCc1ccc(OCC2CCN(CC3CC3)CC2)cc1` are greater than 10000 nM, greater than 30 mg/kg, 35 nM and greater than 100 nM.
The matching figures for `Fc1ccc(COCC2CCN(CCc3ccccc3)CC2)cc1.O=C(O)/C=C\C(=O)O`: 560 nM, 15 mg/kg, 4 nM and 24 nM.
The compound `COc1ccc(OCC2CCN(Cc3ccccc3)CC2)cc1` had an IC50 at D(2) dopamine receptor greater than 10000 nM. The same compound came in with a median effective dose (ED50) in the test listed under Mus musculus [1] greater than 30 mg/kg. The inhibition constant (Ki) in test [2] came to 3 nM; in test [3], 55 nM.
For the compound `O.OC(CC1CCN(Cc2ccccc2)CC1)c1ccc2ccccc2c1` (stereo unspecified), the concentration for half-maximal inhibition (IC50) on D(2) dopamine receptor was 3330 nM. Further, the ED50 in the test filed under Mus musculus [1] is greater than 10 mg/kg. In addition, the inhibition constant (Ki) in test [2] is 31 nM; in test [3], greater than 100 nM.
`O=S(=O)(CC1CCN(CCC2CC2)CC1)c1ccc(F)cc1`: the IC50 at D(2) dopamine receptor was greater than 10000 nM. The ED50 in the test filed under Mus musculus [1] came out at 6.4 mg/kg. The Ki in test [2] came to 28 nM; in test [3], 745 nM.
With `O.c1ccc2c(OCC3CCN(CC4CC4)CC3)ccnc2c1`, the IC50 on D(2) dopamine receptor was found to be 4850 nM. This compound also registered an ED50 in the test filed under Mus musculus [1] of 19.2 mg/kg. The inhibition constant Ki in test [2] was 50 nM; in test [3], greater than 100 nM.
The corresponding values for `O.O=C(O)/C=C\C(=O)O.c1ccc(CN2CCC(COc3cccnc3)CC2)cc1` are greater than 10000 nM, greater than 30 mg/kg, 5 nM and greater than 10000 nM.
The corresponding values for `Fc1ccc(-c2ccc(OCC3CCN(CC4CC4)CC3)cc2)cc1` are greater than 10000 nM, less than 30 mg/kg, 83 nM and 396 nM.
Compound `c1ccc(OCC2CCN(CC3CC3)CC2)cc1` yielded a concentration for half-maximal inhibition (IC50) at D(2) dopamine receptor of 3170 nM. Also, the 50% effect level in the test listed under Mus musculus [1] (ED50) was put at a dose of 30 mg/kg. The figures for the Ki in test [2] and in test [3] were 7 nM and 53 nM, respectively.
The matching figures for `O.OC(CC1CCN(Cc2ccccc2)CC1)c1cccs1` (stereo unspecified): 3720 nM, greater than 30 mg/kg, 5 nM and 446 nM.
As to `O=C(CC1CCN(CCc2ccc(Cl)cc2)CC1)c1ccc(F)cc1`, the concentration for half-maximal inhibition (IC50) on D(2) dopamine receptor stood at 14 nM. Moreover, the 50% effect level in the test listed under Mus musculus [1] (ED50) was put at a dose of 1.8 mg/kg. Also, the values for the inhibition constant (Ki) in test [2] and in test [3] were 5 nM and 8.4 nM, respectively.
On to `c1ccc(Oc2ccc(OCC3CCN(CC4CC4)CC3)cc2)cc1`, for which the IC50 at D(2) dopamine receptor was greater than 10000 nM. Also, the ED50 in the test filed under Mus musculus [1] was greater than 30 mg/kg. The figures for the Ki in test [2] and in test [3] were 24 nM and 584 nM, respectively.
On to `CS(=O)(=O)c1ccc(C(=O)CC2CCN(Cc3ccccc3)CC2)cc1`, for which, at D(2) dopamine receptor, the IC50 was greater than 10000 nM. Further, in the test listed under Mus musculus [1], the 50% effective dose (ED50) was greater than 30 mg/kg. Also, the Ki was determined as 18 nM in test [2] and 116 nM in test [3].
The corresponding values for `O.OC(CC1CCN(Cc2ccccc2)CC1)c1ccco1` (stereo unspecified) are greater than 10000 nM, greater than 30 mg/kg, 11 nM and 1323 nM.
The matching figures for `O.O=C(CC1CCN(Cc2ccccc2)CC1)c1ccc(O)cc1`: 1340 nM, greater than 30 mg/kg, 18 nM and greater than 1000 nM.
The matching figures for `O=C(O)/C=C\C(=O)O.c1ccc(CN2CCC(COC3CC3)CC2)cc1`: greater than 10000 nM, greater than 30 mg/kg, 2 nM and greater than 10000 nM.
For `c1cc2cc(OCC3CCN(CC4CC4)CC3)ccc2[nH]1`, on D(2) dopamine receptor, the concentration for half-maximal inhibition (IC50) was determined as 2350 nM. Further, in the test listed under Mus musculus [1], the median effective dose (ED50) was less than 30 mg/kg. Also, the Ki in test [2] worked out at 34 nM; in test [3], 112 nM.
The matching figures for `Fc1ccc(OCC2CCN(Cc3ccc4ccccc4c3)CC2)cc1`: 4340 nM, 1.7 mg/kg, 51 nM and 118 nM.
For the compound `O.O=C(Cc1ccc(F)cc1)C1CCN(Cc2ccccc2)CC1.O=C(O)/C=C\C(=O)O`, the IC50 on D(2) dopamine receptor came to 4560 nM. The compound further registered an ED50 in the test listed under Mus musculus [1] of 18 mg/kg. In addition, the inhibition constant Ki worked out at 3 nM in test [2] and 290 nM in test [3].
The matching figures for `COc1ccc(C(O)CC2CCN(Cc3ccccc3)CC2)cc1.Cl` (stereo unspecified): greater than 10000 nM, greater than 30 mg/kg, 20 nM and 187 nM.
In the case of `Cl.Clc1ccc(OCC2CCN(CC3CC3)CC2)c(Cl)c1`, at D(2) dopamine receptor, the IC50 was determined as 111 nM. It took a dose of 2.9 mg/kg to reach the 50% effect level in the test listed under Mus musculus [1] (ED50). Further, the inhibition constant Ki was 4 nM in test [2] and 32 nM in test [3].
The corresponding values for `COc1cc(OCC2CCN(CC3CC3)CC2)cc(OC)c1OC.Cl` are greater than 10000 nM, greater than 30 mg/kg, 50 nM and 8706 nM.
The corresponding values for `Cl.Fc1ccc(COCC2CCN(CC3CCCCC3)CC2)cc1` are 3350 nM, greater than 10 mg/kg, 3 nM and 127 nM.
For the compound `Cl.Fc1c(F)c(F)c(OCC2CCN(CC3CC3)CC2)c(F)c1F`, the IC50 on D(2) dopamine receptor was determined as 5680 nM. Also, the median effective dose (ED50) in the test listed under Mus musculus [1] came to 26.2 mg/kg. The values for the inhibitory constant (Ki) in test [2] and in test [3] were 10 nM and 3356 nM, respectively.
In the case of `Cl.Clc1ccc(OCC2CCN(CC3CC3)CC2)cc1Cl`, the IC50 on D(2) dopamine receptor stood at 1650 nM. The compound also showed an ED50 in the test filed under Mus musculus [1] of 3.3 mg/kg. The Ki in test [2] was 8 nM; in test [3] it was 87 nM.
The matching figures for `Br.O=C(CC1CCN(CCC2CC2)CC1)c1ccc(F)cc1`: 220 nM, less than 10 mg/kg, 11 nM and 12 nM.
As to `Cl.Fc1ccc(COCC2CCN(Cc3cccc4ccccc34)CC2)cc1`, the concentration for half-maximal inhibition (IC50) at D(2) dopamine receptor was found to be 219 nM. In the test listed under Mus musculus [1], this compound returned a median effective dose (ED50) of 12 mg/kg. The values for the Ki in test [2] and in test [3] were 22 nM and 25 nM, respectively.
On D(2) dopamine receptor, `COC(=O)c1ccc(COCC2CCN(Cc3ccccc3)CC2)cc1.Cl.O` returned a concentration for half-maximal inhibition (IC50) of 970 nM. Moreover, the 50% effective dose (ED50) in the test listed under Mus musculus [1] was greater than 30 mg/kg. Further, the Ki was 15 nM in test [2] and greater than 10000 nM in test [3].
As to `CCCCCN1CCC(COCc2ccc(F)cc2)CC1.Cl`, at D(2) dopamine receptor, the half-maximal inhibitory concentration (IC50) worked out at 1320 nM. The compound further gave an ED50 in the test listed under Mus musculus [4] of less than 10 mg/kg. Further, the inhibitory constant (Ki) in test [2] was 9 nM.
Compound `CCNc1ccc(OCC2CCN(CC3CC3)CC2)cc1.Cl.O` gave a half-inhibitory concentration (IC50) at D(2) dopamine receptor greater than 10000 nM. Also, the ED50 in the test filed under Mus musculus [1] was greater than 30 mg/kg. Besides, the inhibitory constant (Ki) in test [2] is 33 nM; in test [3], greater than 10000 nM.
At D(2) dopamine receptor, `Br.CC(C)(C)c1ccc(C(=O)CC2CCN(CC3CC3)CC2)cc1.O` showed an IC50 of 1570 nM. The ED50 in the test listed under Mus musculus [1] was greater than 30 mg/kg. For the same compound, the Ki was 8 nM in test [2] and greater than 1000 nM in test [3].
